Reference: ChEMBL document CHEMBL1159304, “Cryphonectric acid and other minor metabolites from a hypovirulent strain of Cryphonectria parasitica” (J Nat Prod, 2002)
Active and inactive are the calls of the source. The calls are words filed in the database; no cut-off is given here.

Columns and labels:
Endothelial cell [1] = assay: Antiangiogenic activity in bovine endothelial cells assessed as inhibition of cell migration at 50 uM; assay type: functional, cell-based; conditions: Bos taurus
Endothelial cell [2] = assay: Antiangiogenic activity in bovine endothelial cells assessed as inhibition of cell migration at 12.5 uM; assay type: functional, cell-based; conditions: Bos taurus
[3] = Cytotoxicity against bovine endothelial cells at 50 uM; assay type: cell-based, Bos taurus; conditions: cattle, endothelial cell
Solanum lycopersicum [4] = assay: Induction of necrotic symptoms in tomato leaves up to 2 mM by tomato seedling bioassay; assay type: functional, organism-based
Procedure, shortened: (§1)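 Tomato seedlings were conditioned 24 h in water, which was then replaced with filter-sterilized (0.2 µm) test solutions at 2, 0.2, 0.1 or 0.01 mM. Phytotoxic symptoms and root growth inhibition were scored at 24, 48 and 72 h. Each assay was run twice on 10 replicate seedlings.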

[5] = Cytotoxicity against bovine endothelial cells at 12.5 uM; assay type: cell-based, Bos taurus; conditions: cattle, endothelial cell
Solanum lycopersicum [6] = assay: Inhibition of tomato seedling growth at 100 uM; assay type: functional; procedure, shortened: as §1
Solanum lycopersicum [7] = assay: Inhibition of tomato seedling growth at 10 uM; assay type: functional; design: scale not given: the % may be the effect or the level left; procedure, shortened: as §1
Solanum lycopersicum [8] = assay: Inhibition of tomato seedling growth at 200 uM; assay type: functional, organism-based; procedure, shortened: as §1

## O=C(O)c1cc(O)c(C2OC(=O)c3c(O)cc(O)cc32)c(O)c1 (stereo not given) [CRYPHONECTRIC ACID]
Endothelial cell [1]
  Activity: inactive
Endothelial cell [2]
  Activity: inactive
[3]
  Activity: Non-toxic
Solanum lycopersicum [4]
  Activity: inactive
[5]
  Activity: Non-toxic
Solanum lycopersicum [6]
  Activity: Active

## COc1cc(O)c2c(=O)oc(CC(C)O)cc2c1 (stereo not given) [DIAPORTHIN]
Solanum lycopersicum [7]
  Activity: 50%
Solanum lycopersicum [4]
  Activity: inactive
Solanum lycopersicum [8]
  Activity: Active
Solanum lycopersicum [6]
  Activity: 75%
